# In ChEMBL document CHEMBL3272003, “(-)-3-Isothujone, a small nonnitrogenous molecule with antinociceptive activity in mice” (J Med Chem, 1976):
# Calls of active or inactive are those of the source. The rule behind the calls is not given here.
# What was measured:
# [1] = tested on: Mus musculus; test: Antinociceptive activity in sc dosed male white mouse by hot plate test; assay type: functional
# [2] = Toxicity in sc dosed male white mouse; assay type: organism-based; settings: in vivo
# In short: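 LD50 determined in the same male white mouse strain, with the same vehicle and subcutaneous route as the antinociceptive tests. Room temperature was 23 °C. 95% confidence limits were obtained by probit analysis.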
# [3] = tested on: Mus musculus; test: Toxicity in male white mouse assessed as induction of convulsions at 50 mg/kg, sc; assay type: organism-based; parameters: dose 50 mg/kg, route subcutaneous; settings: in vivo
# [4] = tested on: Mus musculus; test: Toxicity in male white mouse assessed as induction of convulsions<40 mg/kg, sc; assay type: organism-based; settings: in vivo
# [5] = tested on: Mus musculus; test: Antinociceptive activity in sc dosed male white mouse by Nilsen test; assay type: functional
# [6] = tested on: Mus musculus; test: Toxicity in male white mouse assessed as induction of convulsions at 100 mg/kg, sc; assay type: organism-based; parameters: dose 100 mg/kg, route subcutaneous; settings: in vivo
# [7] = tested on: Mus musculus; test: Antinociceptive activity in male white mouse at 100 mg/kg, sc by hot plate test; assay type: functional, organism-based; parameters: dose 100 mg/kg
# In short: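 Hot-plate antinociception test in male white mice, run by the standard method, with the compound given subcutaneously. Room temperature was held at 23 °C during testing.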
# [8] = tested on: Mus musculus; test: Antinociceptive activity in male white mouse at 100 mg/kg, sc by Nilsen test; assay type: functional, organism-based; parameters: dose 100 mg/kg
# [9] = tested on: Mus musculus; test: Antinociceptive activity in male white mouse at 20 mg/kg, sc by Nilsen test; assay type: functional, organism-based; parameters: dose 20 mg/kg
Compound,ED50 [1],LD50 [2],ED50 [5],further results
CC1C(=O)C[C@]2(C(C)C)C[C@H]12 (mixture of isomers),16.7 mg/kg,134 mg/kg,,
CC(C)[C@]12CC(=O)[C@H](C)[C@H]1C2,6.5 mg/kg,87.5 mg/kg,14.1 mg/kg,Activity [3]: Toxic; Activity [4]: Non-toxic
CCCCCc1cc(O)c2c(c1)OC(C)(C)[C@@H]1CCC(C)=C[C@@H]21 [DRONABINOL],9.6 mg/kg,,,
CC(C)[C@]12C[C@@H](O)[C@H](C)[C@H]1C2,33.3 mg/kg,,,
CN1CC[C@]23c4c5ccc(O)c4O[C@H]2[C@@H](O)C=C[C@H]3[C@H]1C5.CN1CC[C@]23c4c5ccc(O)c4O[C@H]2[C@@H](O)C=C[C@H]3[C@H]1C5.O=S(=O)(O)O,1.2 mg/kg,,0.8 mg/kg,
CC(C)[C@]12CC(=O)[C@@H](C)[C@H]1C2,,442 mg/kg,,Activity [6]: Toxic; Activity [7]: Active; Activity [8]: Active
CCCCCc1cc(O)c2c(c1)OC(C)(C)[C@@H]1CC=C(C)CC21 (some centres undefined),8.8 mg/kg,,,Activity [9]: inactive
COc1ccc2c3c1O[C@H]1[C@@H](O)C=C[C@H]4[C@@H](C2)N(C)CC[C@@]341.Cl,7.5 mg/kg,270 mg/kg,4.5 mg/kg,
CCC(=O)C(CC(C)N(C)C)(c1ccccc1)c1ccccc1 (racemic) [METHADONE],0.8 mg/kg,44 mg/kg,,
CCCCCc1cc(O)c2c(c1)OC(C)(C)C1CC=C(CO)CC21 (centres undefined),1.9 mg/kg,,5.4 mg/kg,
